Screening results: PubChem BioAssay, several laboratories
Rows were chosen to be rich in hits. Some 4.1% of all compounds tested hit in one or more screens of this group.
hERG protect = hERG (human) protection from proarrhythmic block. actives 0.51% (n = 310,000). CHO-hERG, FluxOR thallium flux, dofetilide IC70 present. activation (rescue from dofetilide block), less the hit threshold, % at 10 µM. AID 1511. Q12809;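 active = activation above the mean of controls blocked by dofetilide plus 5 SD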;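 note: thallium influx through hERG after potassium depolarization seen as dye fluorescence rise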
KCNQ1 pot = potentiators or activators of human KCNQ1 potassium channel | AID 2648 | B-score at 10 µM | CHO-K1 KCNQ1, thallium flux FluxOR fluorescence; active compounds read high | P51787 | actives 0.35% (n = 310,000);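 active = fluorescence ratio B-score, a plate-corrected score, at least three library SD, with initial intensity B-score within 5 SD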
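Schedule – 37 °C overnight plating, 90-min dark dye load, 20-min compound pretreatment · System – stable KCNQ1 CHO-K1 line · Probe or stimulus – thallium- and potassium-containing depolarizing buffer · Measured by – kinetic FluxOR fluorescence, 10 s baseline plus 110 s post-stimulus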
KCNK9 block = human KCNK9 channel inhibition | Q9NPC2 | HEK293 KCNK9, FluxOR thallium flux fluorescence; active compounds read low | B-score at 10 µM | actives 1.2% (n = 310,000);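 active = ratio B-score over 3 SD below the library mean, with starting fluorescence within 5 SD of its mean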;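 note: negative B-score means less thallium flux so channel inhibition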
Target sequence (Q9NPC2 whole entry, looked up): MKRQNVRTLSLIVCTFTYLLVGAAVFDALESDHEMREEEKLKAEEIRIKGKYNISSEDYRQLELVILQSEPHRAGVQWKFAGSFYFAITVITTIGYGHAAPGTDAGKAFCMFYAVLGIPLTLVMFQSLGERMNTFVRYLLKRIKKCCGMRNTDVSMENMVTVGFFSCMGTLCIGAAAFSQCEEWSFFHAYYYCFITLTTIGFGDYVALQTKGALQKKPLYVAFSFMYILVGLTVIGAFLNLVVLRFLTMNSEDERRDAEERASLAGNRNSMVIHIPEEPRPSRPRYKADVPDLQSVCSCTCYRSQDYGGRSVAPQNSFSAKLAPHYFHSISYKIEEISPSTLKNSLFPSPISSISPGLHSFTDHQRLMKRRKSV
KCNK3 inh = human KCNK3 channel inhibition, primary screen. CHO-KCNK3 thallium flux, FluxOR fluorescence; active compounds read low. B-score at 10 µM. actives 0.84% (n = 340,000);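 active = B-score under library mean minus 4 SD, starting fluorescence ratio at most library mean plus 5 SD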;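 note: more negative B-score means stronger inhibition of thallium flux through KCNK3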
KCC2 mod = modulates chloride dependent transport by human KCC2 | AID 1456 | actives 2.2% (n = 190,000) | B-score of Tl+ flux slope (higher = more flux/activation; lower = inhibition) at 10 µM | Q9H2X9 | KCC2 cells, thallium flux FluoZin-2 fluorescence;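 active = thallium flux slope and its plate-corrected score both differing from the plate sample mean at a set confidence after two filtering rounds, in either direction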;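 note: slope of fluorescence scaled to starting intensity during 10 to 20 s after thallium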
KCNQ1 inh = human KCNQ1 channel inhibition; P51787; AID 2642; CHO-K1 KCNQ1, FluxOR thallium flux fluorescence; active compounds read high; B-score at 10 µM; actives 1.3% (n = 310,000);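 active = compounds whose thallium flux B-score, printed positive for inhibition, exceeds three library SD while starting fluorescence stays within three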;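 note: channel opened by potassium depolarization with thallium stimulus after 20 min compound exposure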
KCNK9 inh conf = human KCNK9 inhibitor confirmation; shares compounds with KCNK9 block; inhibition, % at 10 µM; actives 43% (n = 4,900); HEK293 KCNK9 cells, FluxOR thallium flux fluorescence;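 active = thallium signal inhibited by more than 5 SD of the compound-free buffer control wells, on both duplicate plates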;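 note: 0% = assay buffer control wells without compound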
Kir2-1 spec = selectivity of KCNK9 modulators against mouse Kir2.1; Kir2.1 cells, FluxOR thallium flux fluorescence; shares compounds with KCNK9 block; inhibition, % at 10 µM; actives 4% (n = 4,900);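 active = thallium signal drop more than 5 SD beyond the mean of the no-compound control wells, seen in both duplicate plates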;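 note: signal is fluorescence rise after thallium addition divided by baseline fluorescence; plate controls were assay buffer only for no effect and full block by chlorpromazine control for full effect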
KCNK9 uninduced = second check of KCNK9 modulator effects in non-induced HEK293 cells; shares compounds with KCNK9 block; FluxOR thallium flux; inhibition, % at 10 µM; actives 40% (n = 4,900); AID 492997;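 active = thallium signal drop beyond 5 SD of the untreated control mean, on both duplicate plates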;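 note: plate controls were buffer only IC0 wells for no effect and SID17386958 at its maximal inhibitory level for full effect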
* = called active by the depositor; i = inactive; x = no result given.

SMILES	hERG protect	KCNQ1 pot	KCNK9 block	KCNK3 inh	KCC2 mod	KCNQ1 inh	KCNK9 inh conf	Kir2-1 spec	KCNK9 uninduced
C/C(CC(=O)Nc1ccc2c(c1)OCCO2)=N\NC(=O)Cc1ccccc1	-5.3	i	i	i	x	i	x	x	x
CN(C)C(C(=O)Nc1cc(Cl)cc(Cl)c1)c1ccccc1 (stereo not drawn)	-23.4	i	-10.1*	i	-0.0166	i	43.5%*	i	29.5%*
CCc1ccc(NC(=O)c2ccc(C3SCC(=O)N3CCc3ccccc3)cc2)cc1 (stereo not drawn)	-12.6	i	i	i	0.976	i	i	i	i
CC(C)CC1Nc2ncnc(N3CCCCC3)c2N(Cc2ccc(Br)cc2)C1=O (stereo not drawn)	-13.0	i	-13.8*	i	x	i	76.0%*	i	49.5%*
O=C(OCc1nc2ccccc2s1)c1cccc(N2C(=O)CCC2=O)c1	-11.5	i	i	i	-0.397	i	x	x	x
COc1cc(O)c(CC=C(C)C)c(O)c1C(=O)CCc1ccc(O)cc1	-15.3	i	-14.1*	i	0.492	i	32.0%*	i	33.5%*
Cc1ccc(S(=O)(=O)N(CC(=O)O)Cc2ccco2)cc1	-6.7	i	i	i	-1.5	i	x	x	x
COc1ccccc1NC1=C(Cl)C(=O)N(C2CCCCC2)C1=O	-15.8	i	-8.53*	i	x	i	58.5%*	i	29.0%*
N#Cc1ccc(-c2ccc3c(c2)OCO3)nc1SCC(=O)OCc1ccccc1	-7.8	i	-10.2*	i	x	i	i	i	27.0%*
Cc1ccc(Sc2c(C#N)c(-c3ccccc3)nn2C)cc1	-14.9	i	-9.84*	i	0.00827	6*	56.5%*	i	39.5%*
Cc1ccc(C)c(C(=O)COC(=O)c2cc(Cl)nc3ccccc23)c1	-10.1	i	-9.41*	i	-0.0974	i	67.0%*	i	45.0%*
CC12CCC(C(=O)N(CC(O)CN3CCN(Cc4ccccc4)CC3)C1=O)C2(C)C (stereo not drawn)	-6.8	i	i	i	-1.09	i	x	x	x
CCOc1ccccc1OCCn1nnc2ccccc21	-5.7	i	i	i	-0.164	i	x	x	x
COc1cccc2sc(/N=C/N(C)C)nc12	-8.1	i	i	i	0.762	i	x	x	x
CCOC(=O)c1cc(-c2ccccc2)sc1NC(=O)C(C)OC(=O)c1ccncc1 (stereo not drawn)	-10.3	i	i	i	0.27	i	x	x	x
CC(Oc1ccc(Br)cc1)c1nc2c3ccccc3nc(=S)n2[nH]1 (stereo not drawn)	0.3	10*	i	i	26.3*	i	i	i	i
COc1cc(Cl)cc2c1Sc1ccccc1/C2=C/CCN(C)C	-19.4	i	i	i	x	i	i	i	i
CCOc1ccc(/C=C/C(O)=C2/C(=O)NC3(C)CC2c2ccccc2O3)cc1OC (stereo not drawn)	-2.4	i	i	i	1.04	i	x	x	x
Cn1nnc(NC(=S)NC(=O)c2cccs2)n1	-5.3	i	i	i	0.765	i	x	x	x
CCCn1c(SCC(=O)Nc2cccc(C)n2)nnc1-c1ccco1	-1.5	i	i	i	0.522	i	x	x	x
O=C(NCc1cccnc1)C(=O)Nc1nc(C23CC4CC(CC(C4)C2)C3)cs1	-15.5	i	i	i	1.62	i	x	x	x
